Assay results taken from publication PMC9476207 (ACS Omega, 2022).

How the values were obtained:
Assay in all cases: NCI-60 single-dose antiproliferative screen
Assay type in all cases: cell-based
[1] = test system: MDA-MB-231 ATCC; conditions: Homo sapiens, MDA-MB-231, 48 h, read-out: growth percent
Procedure, shortened: (§1)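 NCI-60 protocol. Lines were grown in RPMI 1640 with 5% FBS and 2 mM L-glutamine, plated and incubated 24 h at 37 °C; time-zero plates were TCA-fixed. The test compound was dissolved in DMSO, diluted in medium with 50 μg/mL gentamicin and given once at a final 10^-5 M (DMSO control) for 48 h. Cells were fixed with cold TCA (1 h, 4 °C) and stained with 0.4% SRB in 1% acetic acid for 10 min. Dye was dissolved in 10 mM Trizma base and read at 515 nm. Growth percent was calculated from time-zero, test and control ODs.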

[2] = test system: OVCAR-3; conditions: Homo sapiens, OVCAR-3, 48 h, read-out: growth percent
Procedure, shortened: as §1

[3] = test system: MOLT-4; conditions: Homo sapiens, MOLT-4, 48 h, read-out: growth percent
Procedure, shortened: as §1

[4] = test system: HOP-92; conditions: Homo sapiens, HOP-92, 48 h, read-out: growth percent
Procedure, shortened: as §1

[5] = test system: SF-295; conditions: Homo sapiens, SF-295, 48 h, read-out: growth percent
Procedure, shortened: as §1

[6] = test system: MCF-7; conditions: Homo sapiens, MCF7, 48 h, read-out: growth percent
Procedure, shortened: as §1

[7] = test system: BT-549; conditions: Homo sapiens, BT-549, 48 h, read-out: growth percent
Procedure, shortened: as §1

[8] = test system: U251; conditions: Homo sapiens, U-251, 48 h, read-out: growth percent
Procedure, shortened: (§2)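 Cells grown in RPMI 1640 with 5% FBS and 2 mM L-glutamine, plated and held 24 h at 37 °C; time-zero plates TCA-fixed. DMSO stocks were diluted in gentamicin-containing medium to a final 10^-5 M, with a DMSO-only control. Exposure 48 h, 5% CO2. Adherent cells TCA-fixed 1 h at 4 °C, stained with 0.4% SRB, solubilised in 10 mM Trizma base, read at 515 nm. Growth percent derived from ODtzero, ODtest and ODctrl.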

[9] = test system: HCT-15; conditions: Homo sapiens, HCT-15, 48 h, read-out: growth percent
Procedure, shortened: as §1

[10] = test system: HT29; conditions: Homo sapiens, HT-29, 48 h, read-out: growth percent
Procedure, shortened: as §1

[11] = test system: IGROV1; conditions: Homo sapiens, IGROV-1, 48 h, read-out: growth percent
Procedure, shortened: as §1

[12] = test system: LOX IMVI; conditions: Homo sapiens, 48 h, read-out: growth percent
Procedure, shortened: as §1

[13] = test system: 786-0; conditions: Homo sapiens, 786-0, 48 h, read-out: growth percent
Procedure, shortened: as §1

[14] = test system: EKVX; conditions: Homo sapiens, 48 h, read-out: growth percent
Procedure, shortened: as §1

[15] = test system: ACHN; conditions: Homo sapiens, 48 h, read-out: growth percent
Procedure, shortened: as §1

[16] = test system: NCI-H460; conditions: Homo sapiens, NCI-H460, 48 h, read-out: growth percent
Procedure, shortened: as §1

[17] = test system: NCI-H322M; conditions: Homo sapiens, 48 h, read-out: growth percent
Procedure, shortened: as §1

[18] = test system: MDA-MB-468; conditions: Homo sapiens, MDA-MB-468, 48 h, read-out: growth percent
Procedure, shortened: as §1

[19] = test system: SNB-19; conditions: Homo sapiens, SNB-19, 48 h, read-out: growth percent
Procedure, shortened: as §2

[20] = test system: UO-31; conditions: Homo sapiens, UO-31, 48 h, read-out: growth percent
Procedure, shortened: as §2

| Compound | activity at 10 µM [1] [%] | activity at 10 µM [2] [%] | activity at 10 µM [3] [%] | activity at 10 µM [4] [%] | activity at 10 µM [5] [%] | activity at 10 µM [6] [%] | activity at 10 µM [7] [%] | activity at 10 µM [8] [%] | activity at 10 µM [9] [%] | activity at 10 µM [10] [%] | activity at 10 µM [11] [%] | activity at 10 µM [12] [%] | activity at 10 µM [13] [%] | activity at 10 µM [14] [%] | activity at 10 µM [15] [%] | activity at 10 µM [16] [%] | activity at 10 µM [17] [%] | activity at 10 µM [18] [%] | activity at 10 µM [19] [%] | activity at 10 µM [20] [%] |
| --- | --- | --- | --- | --- | --- | --- | --- | --- | --- | --- | --- | --- | --- | --- | --- | --- | --- | --- | --- | --- |
| COc1cc(CNC(=O)CCCC/C=C/C(C)C)ccc1OCc1cn(-c2ccc([N+](=O)[O-])cc2)nn1 [14e, (E)-N-(3-Methoxy-4-((1-(4-nitrophenyl)-1H-1,2,3-triazol-4-yl)methoxy)benzyl)-8methylnon-6-enamide] | 75.3 | 92.7 | 79.3 | 90.3 | 89 | 83.5 | 80.4 | 86.4 | 96.2 | 98.1 | 90.4 | 89.5 | 93.7 | 75.3 | 82 | 99.8 | 97.9 | 77.4 | 97.4 | 60.6 |
| COc1cc(CNC(=O)CCCC/C=C/C(C)C)ccc1OCc1cn(-c2cc(OC)c(OC)c(OC)c2)nn1 [14m, (E)-N-(3-Methoxy-4-((1-(3,4,5-trimethoxyphenyl)-1H-1,2,3-triazol-4-yl)methoxy)benzyl)-8-methylnon-6-enamide] | 92.7 | 103 | 92 | 82.5 | 105 | 102 | 79.1 | 92.8 | 103 | 87.2 | 103 | 94.4 | 108 | 95.9 | – | 102 | 89.1 | 80.4 | 85.1 | 117 |
| COc1cc(CNC(=O)CCCC/C=C/C(C)C)ccc1OCc1cn(-c2cccc([N+](=O)[O-])c2)nn1 [14f, (E)-N-(3-Methoxy-4-((1-(3-nitrophenyl)-1H-1,2,3-triazol-4-yl)methoxy)benzyl)-8-methylnon-6-enamide] | 88.4 | 105 | 86.6 | 70.4 | 104 | 74.1 | 96.3 | 85.3 | 77.9 | 88.9 | 89.4 | 92.9 | 73.4 | 95.1 | 78.9 | 91.8 | 94.1 | 72.3 | 68.2 | 74.7 |
| COc1cc(CNC(=O)CCCC/C=C/C(C)C)ccc1OCc1cn(-c2ccc(Cl)c(Cl)c2)nn1 [14d, (E)-N-(4-((1-(3,4-Dichlorophenyl)-1H-1,2,3-triazol-4-yl)methoxy)-3-methoxybenzyl)-8-methylnon-6-enamide] | 87.3 | 92.4 | 86.4 | 78.7 | 94.6 | 95.3 | 91.8 | 91.9 | 93.6 | 99.4 | 104 | 87 | 96.3 | 76.2 | – | 101 | 93.2 | 71.6 | 87.3 | 103 |
| COc1cc(CNC(=O)CCCC/C=C/C(C)C)ccc1OCc1cn(-c2ccccc2OC)nn1 [14l, (E)-N-(3-Methoxy-4-((1-(2-methoxyphenyl)-1H-1,2,3-triazol-4-yl)methoxy)benzyl)-8-methylnon-6-enamide] | 95.8 | 103 | 79.7 | 72.1 | 108 | 98.2 | 93.1 | 90.2 | 106 | 98.7 | 104 | 86.1 | 102 | 89.4 | – | 104 | 92.2 | 75.5 | 91.6 | 105 |
| COc1cc(CNC(=O)CCCC/C=C/C(C)C)ccc1OCc1cn(-c2ccccc2Cl)nn1 [14c, (E)-N-(4-((1-(2-Chlorophenyl)-1H-1,2,3-triazol-4-yl)methoxy)-3-methoxybenzyl)-8-methylnon-6-enamide] | 80.8 | 101 | 81 | 80.1 | 99.4 | 97.2 | 90.8 | 85.7 | 94.1 | 98.2 | 98.8 | 89.9 | 93.8 | 82.1 | 74.1 | 101 | 89.4 | 88.2 | 89.7 | 75.2 |
| COc1cc(CNC(=O)CCCC/C=C/C(C)C)ccc1OCc1cn(-c2ccc(Br)cc2)nn1 [14k, (E)-N-(4-((1-(4-Bromophenyl)-1H-1,2,3-triazol-4-yl)methoxy)-3-methoxybenzyl)-8-methylnon-6-enamide] | 71.3 | 100 | 77.5 | 68.8 | 85.4 | 76.2 | 88.1 | 75.5 | 94 | 98.1 | 72.7 | 83.7 | 92 | 72.7 | 87.7 | 72.1 | 90.6 | 68.2 | 80.9 | 67.9 |
| CCc1ccc(-n2cc(COc3ccc(CNC(=O)CCCC/C=C/C(C)C)cc3OC)nn2)cc1 [14o, (E)-N-(4-((1-(4-Ethylphenyl)-1H-1,2,3-triazol-4-yl)methoxy)-3-methoxybenzyl)-8-methylnon-6-enamide] | 88 | 101 | 79.6 | 86.5 | 100 | 102 | 99.1 | 89.4 | 94.4 | 109 | 102 | 89.3 | 100 | 82.1 | – | 103 | 90.5 | 79.8 | 85.7 | 93.9 |
| COc1cc(CNC(=O)CCCC/C=C/C(C)C)ccc1OCc1cn(-c2ccc(C(F)(F)F)cc2)nn1 [14g, (E)-N-(3-Methoxy-4-((1-(4-(trifluoromethyl)phenyl)-1H-1,2,3-triazol-4-yl)methoxy)benzyl)-8-methylnon-6-enamide] | 75.2 | 107 | 80.3 | 13.8 | 90.9 | 80.7 | 80.4 | 46.7 | 59.7 | 79 | 58.7 | 60.3 | 2.94 | 88.2 | – | 16.7 | 96.2 | 70.2 | 76.1 | 92.8 |
